Results from ChEMBL document CHEMBL1146375, “Synthetic studies on novel benzimidazolopeptides with antimicrobial, cytotoxic and anthelmintic potential” (2007).
In brackets after ≈: the same amount, converted by molar mass. Residues, ends and D or L forms follow the SMILES beside them. *: point of attachment. X4 = Cc1cc2nc(-c3ccc(C(=O)*)cc3)[nH]c2cc1C

Legend:
[1] = system: Bacillus subtilis; assay: Antibacterial activity against Bacillus subtilis NCIM 2063 after 18 hrs by tube dilution method; type: functional; details: NCIM 2063, 18 h
In short: (§1)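 Tube dilution MIC. Stock diluted in sterile broth to seven concentrations from 200 to 3.1 […]. Each tube inoculated with one loopful of test bacterium and incubated 18 h at 37 °C. MIC read from presence or absence of growth.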

[2] = system: Trichophyton benhamiae; assay: Antifungal activity against Trichophyton mentagrophytes MUCC 665 after 48 hrs by disc diffusion method; type: functional, Arthroderma benhamiae
In short: (§2)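 Agar well diffusion on plates inoculated with spore suspension in normal saline from cultures on Sabouraud's broth. Wells punched and loaded with test samples or griseofulvin at 10 mg mL^-1, with DMSO as negative control. Incubated 48 h at 37 °C.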

[3] = system: Pontoscolex corethrurus; assay: Anthelmintic activity against Pontoscolex corethrurus ICARBC 408 assessed as mean paralyzing time; type: functional
In short: (§3)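 Earthworms exposed to test suspensions at 2 mg mL^-1 (0.2% w/v), made by triturating compound with Tween 80 (0.5%) and distilled water, then mechanically stirred 30 min. Mebendazole suspension prepared alike as reference. Paralysis and death times recorded; death confirmed by no movement in 50 °C water. Means from triplicate sets.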

[4] = Anthelmintic activity against Megascoplex konkanensis ICARBC 211 assessed as mean paralyzing time; type: functional; in short: as §3
[5] = system: Trichophyton benhamiae; assay: Antifungal activity against Trichophyton mentagrophytes MUCC 665 after 48 hrs by tube dilution method; type: functional, Arthroderma benhamiae
In short: (§4)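 Tube dilution MIC as for bacteria (seven concentrations, 200–3.1 […]), with DMSO in place of DMF. Tubes inoculated with fungal culture and incubated 48 h at 37 °C. MIC read from presence or absence of growth.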

[6] = system: Eudrilus; assay: Anthelmintic activity against Eudrilus sp. assessed as mean death time; type: functional
In short: (§5)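 Earthworms exposed to test suspensions at 2 mg mL−1, prepared by triturating compound with Tween 80 (0.5%) and distilled water, stirring 30 min, then diluting to 0.2% w/v. Mebendazole suspension was made the same way. Death was confirmed by moving worms into 50 °C warm water and looking for movement. Mean death time (min) taken from triplicate sets.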

[7] = system: Staphylococcus aureus; assay: Antibacterial activity against Staphylococcus aureus NCIM 2079 after 18 hrs by tube dilution method; type: functional; details: NCIM 2079, 18 h; in short: as §1
[8] = system: Candida albicans; assay: Antifungal activity against Candida albicans MUCC 29 after 48 hrs by disc diffusion method; type: functional; in short: as §2
[9] = system: Staphylococcus aureus; assay: Antibacterial activity against Staphylococcus aureus NCIM 2079 after 18 hrs by disc diffusion method; type: functional
In short: (§6)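 Modified Kirby-Bauer disc diffusion. Plates inoculated with spore suspension (about 6 × 10⁴ spores mL^-1). Sterile 6 mm paper discs carried test samples at 10 mg mL^-1; ciprofloxacin disc as reference, DMF disc as negative control. Plates held 18 h at 37 °C. Inhibition zone diameters (mm) averaged over triplicate sets.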

[10] = system: Bacillus subtilis; assay: Antibacterial activity against Bacillus subtilis NCIM 2063 after 18 hrs by disc diffusion method; type: functional; in short: as §6
[11] = system: Eudrilus; assay: Anthelmintic activity against Eudrilus sp. assessed as mean paralyzing time; type: functional; in short: as §3
[12] = system: Candida albicans; assay: Antifungal activity against Candida albicans MUCC 29 after 48 hrs by tube dilution method; type: functional; in short: as §4
[13] = system: Escherichia coli; assay: Antibacterial activity against Escherichia coli NCIM 2065 after 18 hrs by disc diffusion method; type: functional; in short: as §6
[14] = system: Pontoscolex corethrurus; assay: Anthelmintic activity against Pontoscolex corethrurus ICARBC 408 assessed as mean death time; type: functional; in short: as §5
[15] = system: Aspergillus niger; assay: Antifungal activity against Aspergillus niger MUCC 177 after 48 hrs by disc diffusion method; type: functional; in short: as §2
[16] = system: Pseudomonas aeruginosa; assay: Antibacterial activity against Pseudomonas aeruginosa NCIM 2034 after 18 hrs by disc diffusion method; type: functional; in short: as §6
[17] = system: Escherichia coli; assay: Antibacterial activity against Escherichia coli NCIM 2065 after 18 hrs by tube dilution method; type: functional; details: NCIM 2065, 18 h
[18] = system: Pseudomonas aeruginosa; assay: Antibacterial activity against Pseudomonas aeruginosa NCIM 2034 after 18 hrs by tube dilution method; type: functional; details: NCIM 2034, 18 h; in short: as §1
[19] = system: Microsporum audouinii; assay: Antifungal activity against Microsporum audouinii MUCC 545 after 48 hrs by disc diffusion method; type: functional; in short: as §2
[20] = Anthelmintic activity against Megascoplex konkanensis ICARBC 211 assessed as mean death time; type: functional; in short: as §3
[21] = system: Microsporum audouinii; assay: Antifungal activity against Microsporum audouinii MUCC 545 after 48 hrs by tube dilution method; type: functional; in short: as §4

SMILES | MIC [1] | inhibition zone (IZ) [2] | Time [3] | TIME [4] | MIC [5] | Time [6] | MIC [7] | inhibition zone (IZ) [8] | inhibition zone (IZ) [9] | inhibition zone (IZ) [10] | Time [11] | MIC [12] | inhibition zone (IZ) [13] | Time [14] | inhibition zone (IZ) [15] | inhibition zone (IZ) [16] | MIC [17] | MIC [18] | inhibition zone (IZ) [19] | TIME [20] | other results
COC(=O)[C@H](C)NC(=O)[C@@H](NC(=O)[C@H](C)NC(=O)c1cc(-c2nc3cc(C)c(C)cc3[nH]2)ccc1O)C(C)C | 6 µg/mL (≈ 11.2 µM) | 14 mm | 29.89 min | 0.426 h | 6 µg/mL (≈ 11.2 µM) | 36.23 min | 25 µg/mL (≈ 46.5 µM) | 18 mm | 9 mm | 13 mm | 25.55 min | 6 µg/mL (≈ 11.2 µM) | 16 mm | 41.79 min | 16 mm | 19 mm | 25 µg/mL (≈ 46.5 µM) | 6 µg/mL (≈ 11.2 µM) | 10 mm | 0.578 h | MIC [21]: 6 µg/mL (≈ 11.2 µM)
CC[C@H](C)[C@H](NC(=O)CNC(=O)[C@H](Cc1c[nH]c2ccccc12)NC(=O)c1ccc(-c2nc3cc(C)c(C)cc3[nH]2)cc1)C(=O)N[C@@H](C)C(=O)OC (X4-WGIA-OMe) | 6 µg/mL (≈ 8.48 µM) | 9 mm | 17.22 min | 0.221 h | 25 µg/mL (≈ 35.3 µM) | 24.1 min | 12.5 µg/mL (≈ 17.7 µM) | 19 mm | 10 mm | 14 mm | 13.59 min | 25 µg/mL (≈ 35.3 µM) | 18 mm | 29.57 min | 19 mm | 20 mm | 12.5 µg/mL (≈ 17.7 µM) | 6 µg/mL (≈ 8.48 µM) | 10 mm | 0.375 h | MIC [21]: 6 µg/mL (≈ 8.48 µM)
COC(=O)[C@H](Cc1c[nH]c2ccccc12)NC(=O)c1cc(I)c(-c2nc3cc(C)c(C)cc3[nH]2)c(I)c1 | 6 µg/mL (≈ 8.35 µM) | 12 mm | 17.1 min | 0.217 h | 6 µg/mL (≈ 8.35 µM) | 24.02 min | 12.5 µg/mL (≈ 17.4 µM) | 18 mm | 12 mm | 16 mm | 13.5 min | 6 µg/mL (≈ 8.35 µM) | 19 mm | 29.29 min | 19 mm | 25 mm | 12.5 µg/mL (≈ 17.4 µM) | 6 µg/mL (≈ 8.35 µM) | 9 mm | 0.371 h | MIC [21]: 12.5 µg/mL (≈ 17.4 µM)
COC(=O)CNC(=O)[C@H](Cc1ccc(O)cc1)NC(=O)[C@H](C)NC(=O)c1cc(I)c(-c2nc3cc(C)c(C)cc3[nH]2)c(I)c1 | 6 µg/mL (≈ 7.29 µM) | 13 mm | 34.13 min | 0.472 h | 12.5 µg/mL (≈ 15.2 µM) | 45.3 min | 12.5 µg/mL (≈ 15.2 µM) | 15 mm | 12 mm | 15 mm | 27.42 min | 6 µg/mL (≈ 7.29 µM) | 17 mm | 48.24 min | 15 mm | 20 mm | 12.5 µg/mL (≈ 15.2 µM) | 6 µg/mL (≈ 7.29 µM) | 9 mm | 0.652 h | MIC [21]: 12.5 µg/mL (≈ 15.2 µM)
COC(=O)[C@@H](NC(=O)c1cc(I)c(-c2nc3cc(C)c(C)cc3[nH]2)c(I)c1)[C@@H](C)O | 6 µg/mL (≈ 9.48 µM) | 10 mm | 40.6 min | 0.587 h | 10 µg/mL (≈ 15.8 µM) | 69.45 min | 12.5 µg/mL (≈ 19.7 µM) | 19 mm | 13 mm | 20 mm | 31.22 min | 6 µg/mL (≈ 9.48 µM) | 16 mm | 78.32 min | 15 mm | 23 mm | 12.5 µg/mL (≈ 19.7 µM) | 6 µg/mL (≈ 9.48 µM) | 8 mm | 0.987 h | MIC [21]: 25 µg/mL (≈ 39.5 µM)
Cc1cc2nc(-c3ccc(O)c(C(=O)N[C@@H](C)C(=O)N[C@H](C(=O)N[C@@H](C)C(=O)O)C(C)C)c3)[nH]c2cc1C | 6 µg/mL (≈ 11.5 µM) | 15 mm | 29.65 min | 0.42 h | 6 µg/mL (≈ 11.5 µM) | 36.14 min | 25 µg/mL (≈ 47.7 µM) | 19 mm | 11 mm | 14 mm | 25.18 min | 6 µg/mL (≈ 11.5 µM) | 17 mm | 41.6 min | 17 mm | 21 mm | 25 µg/mL (≈ 47.7 µM) | 6 µg/mL (≈ 11.5 µM) | 11 mm | 0.57 h | MIC [21]: 6 µg/mL (≈ 11.5 µM)
COC(=O)[C@H](CCCNC(=N)N[N+](=O)[O-])NC(=O)c1ccc(-c2nc3cc(C)c(C)cc3[nH]2)cc1 | 12.5 µg/mL (≈ 26 µM) | 12 mm | 21.65 min | 0.309 h | 12.5 µg/mL (≈ 26 µM) | 28.21 min | 25 µg/mL (≈ 51.9 µM) | 15 mm | 9 mm | 14 mm | 18.67 min | 12.5 µg/mL (≈ 26 µM) | 17 mm | 35.22 min | 15 mm | 23 mm | 12.5 µg/mL (≈ 26 µM) | 6 µg/mL (≈ 12.5 µM) | 8 mm | 0.443 h | MIC [21]: 12.5 µg/mL (≈ 26 µM)
COC(=O)[C@H](Cc1ccc(O)cc1)NC(=O)[C@H](C)NC(=O)[C@H](Cc1c[nH]c2ccccc12)NC(=O)c1cc(-c2nc3cc(C)c(C)cc3[nH]2)ccc1O | 12.5 µg/mL (≈ 17.4 µM) | 14 mm | 17.6 min | 0.228 h | 6 µg/mL (≈ 8.37 µM) | 24.07 min | 12.5 µg/mL (≈ 17.4 µM) | 17 mm | 10 mm | 13 mm | 13.41 min | 6 µg/mL (≈ 8.37 µM) | 16 mm | 29.34 min | 16 mm | 21 mm | 12.5 µg/mL (≈ 17.4 µM) | 6 µg/mL (≈ 8.37 µM) | 11 mm | 0.379 h | MIC [21]: 12.5 µg/mL (≈ 17.4 µM)
COC(=O)[C@@H]1CCCN1C(=O)[C@H](Cc1cnc[nH]1)NC(=O)c1cc(I)c(-c2nc3cc(C)c(C)cc3[nH]2)c(I)c1 | 6 µg/mL (≈ 7.83 µM) | 12 mm | 17.52 min | 0.229 h | 6 µg/mL (≈ 7.83 µM) | 23.98 min | 12.5 µg/mL (≈ 16.3 µM) | 16 mm | 11 mm | 14 mm | 13.48 min | 6 µg/mL (≈ 7.83 µM) | 17 mm | 29.58 min | 13 mm | 24 mm | 12.5 µg/mL (≈ 16.3 µM) | 6 µg/mL (≈ 7.83 µM) | 9 mm | 0.379 h | MIC [21]: 25 µg/mL (≈ 32.6 µM)
Cc1cc2nc(-c3c(I)cc(C(=O)N[C@@H](Cc4ccccc4)C(=O)N[C@H](C(=O)N4CCC[C@H]4C(=O)O)C(C)C)cc3I)[nH]c2cc1C | 6 µg/mL (≈ 6.96 µM) | 13 mm | 34.13 min | 0.44 h | 6 µg/mL (≈ 6.96 µM) | 44.1 min | 25 µg/mL (≈ 29 µM) | 17 mm | 13 mm | 17 mm | 27.1 min | 6 µg/mL (≈ 6.96 µM) | 18 mm | 50.13 min | 15 mm | 24 mm | 25 µg/mL (≈ 29 µM) | 12.5 µg/mL (≈ 14.5 µM) | 11 mm | 0.698 h | MIC [21]: 12.5 µg/mL (≈ 14.5 µM)
